Data published in ChEMBL document CHEMBL1157586 (Bioorg Med Chem, 2010).
The source made the active and inactive calls. The rule behind the calls is not given here.

What was measured:
[1] = Inhibition of SULU1 by scintillation proximity assay
[2] = test system: A2780; experiment: Cell cycle arrest in human A2780 cells assessed as accumulation at G0/G1 phase at 1 uM after 24 hrs by FACS analysis; format: functional
Summary of the method: (§1)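 A2780 cells (ECACC) seeded at 25000 cells/cm² in RPMI 1640, pH 7.4, with 10% FBS, 2 mM L-glutamine and penicillin–streptomycin, at 37 °C in 5% CO₂. After 24 h, treated for 24 h at 1 and 3 µM. Floating and trypsinised adherent cells pooled, PBS-washed, and DNA content analysed by flow cytometry.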

[3] = Inhibition of CK2 by scintillation proximity assay
[4] = test system: HCT-116; experiment: Antitumor activity against human HCT116 cells xenografted in iv dosed BALB/c nu/nu mouse assessed as inhibition of tumor growth administered QD for 10 consecutive days measured every 3 days post last dose; format: functional, organism-based
Summary of the method: (§2)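 Human tumor xenografts (A2780 ovarian, HCT-116 colon, BX-PC3 pancreatic) in mice. Compound dissolved in 5% dextrose and given iv once daily for 10 consecutive days; A2780 curves show dosing from day 8. Doses were 10, 20 and 30 mg/kg for A2780, and 10 and 20 mg/kg for HCT-116 and BX-PC3. Controls received vehicle. Tumor growth inhibition taken at end of treatment; body weight tracked.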

[5] = test system: A2780; experiment: Cell cycle arrest in human A2780 cells assessed as accumulation at G2/M phase at 3 uM after 24 hrs by FACS analysis; format: functional; summary of the method: as §1
[6] = test system: A2780; experiment: Cell cycle arrest in human A2780 cells assessed as accumulation at sub-G1 phase at 3 uM after 24 hrs by FACS analysis; format: functional; summary of the method: as §1
[7] = Antiproliferative activity against human C-433 cells after 72 hrs by SRB assay; format: functional, cell-based; conditions: C-433, 72 h
[8] = test system: A2780; experiment: Cell cycle arrest in human A2780 cells assessed as accumulation at S phase at 1 uM after 24 hrs by FACS analysis; format: functional; summary of the method: as §1
[9] = test system: PC-3; experiment: Antiproliferative activity against human PC3 cells after 72 hrs by SRB assay; format: functional, cell-based; conditions: PC-3, 72 h
[10] = test system: COLO 205; experiment: Antiproliferative activity against human COLO205 cells after 72 hrs by SRB assay; format: functional, cell-based; conditions: COLO 205, 72 h
[11] = test system: Mus musculus; experiment: Inhibition of CDK in human A2780 cells xenografted in iv dosed BALB/c nu/nu mouse assessed as reduction of hyperphosphorylated form of retinoblastoma protein at 30 mg/kg, iv for 5 days by immunohistochemistry; format: functional, organism-based; design: dose 30 mg/kg
Summary of the method: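 Mice bearing A2780 xenografts given 30 mg/kg iv for 5 days; vehicle controls. Tumors analysed by immunohistochemistry for BrdU and phospho-pRb positive cells. For BrdU, sections were denatured and pretreated with 4 N HCl and proteinase K, then stained with the Dako ARK kit and counterstained with hematoxylin. Automated quantitative image analysis done by two observers.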

[12] = test system: A-375; experiment: Antiproliferative activity against human A375 cells after 72 hrs by SRB assay; format: functional, cell-based; conditions: A-375, 72 h
[13] = test system: A2780; experiment: Antitumor activity against human A2780 cells xenografted in iv dosed BALB/c nu/nu mouse assessed as reduction of BrdU incorporation into cellular DNA at 30 mg/kg, iv for 5 days by immunohistochemistry
[14] = test system: A2780; experiment: Inhibition of cellular DNA synthesis in human A2780 cells assessed as BrdU incorporation into nuclear DNA at 3 uM after 24 hrs by Hoechst 33342 staining-based microscopic analysis; format: functional; design: scale not given: the % may be the effect or the level left
Summary of the method: (§3)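 A2780 human ovarian adenocarcinoma cells were seeded at 25000 cells/cm² in RPMI 1640 pH 7.4 with 10% FBS, 2 mM L-glutamine and penicillin–streptomycin. They were kept at 37 °C in 5% CO₂. After 24 h they were exposed to compound for 24 h. Floating and adherent cells were harvested with trypsin/EDTA, washed in PBS, and split for flow cytometry, immunoblot and BrdU incorporation.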

[15] = test system: BXPC-3; experiment: Antitumor activity against human BxPC3 cells xenografted in BALB/c nu/nu mouse assessed as inhibition of tumor growth at 20 mg/kg, iv QD for 10 consecutive days measured every 3 days post last dose; format: functional; summary of the method: as §2
[16] = target: T1, Cyclin-dependent kinase (Homo sapiens) (UniProt P06493+P11802+P24941+Q00535+Q00534+P50613+Q00526+Q00536+Q07002+P49336+Q00537+P21127+Q96Q40+Q9BWU1+O94921+P50750+Q15131+Q14004+Q8IZL9+Q9NYV4); experiment: Inhibition of CDK in human A2780 cells assessed as reduction of hyperphosphorylated form of retinoblastoma protein at 1 uM by immunohistochemistry; format: cell-based
[17] = test system: HCT-116; experiment: Antitumor activity against human HCT116 cells xenografted in BALB/c nu/nu mouse assessed as inhibition of tumor growth at 20 mg/kg, iv QD for 10 consecutive days measured every 3 days post last dose; format: functional; conditions: HCT-116, read-out: INH; summary of the method: as §2
[18] = target: T1, Cyclin-dependent kinase (Homo sapiens); experiment: Inhibition of CDK in human A2780 cells assessed as reduction of hyperphosphorylated form of retinoblastoma protein at 3 uM by immunohistochemistry; format: cell-based
[19] = test system: A2780; experiment: Inhibition of cellular DNA synthesis in human A2780 cells assessed as BrdU incorporation into nuclear DNA at 1 uM after 24 hrs by Hoechst 33342 staining-based microscopic analysis; format: functional; design: scale not given: the % may be the effect or the level left; summary of the method: as §3
[20] = target: T1, Cyclin-dependent kinase (Homo sapiens); experiment: Inhibition of CDK in human A2780 cells assessed as accumulation of hypophosphorylated form of retinoblastoma protein at 3 uM by immunohistochemistry; format: cell-based
[21] = test system: A2780; experiment: Antiproliferative activity against human A2780 cells after 72 hrs by CellTiter-Glo luminescence assay; conditions: A2780, 72 h
[22] = test system: A2780; experiment: Cell cycle arrest in human A2780 cells assessed as accumulation at S phase at 3 uM after 24 hrs by FACS analysis; format: functional; summary of the method: as §1
[23] = test system: DU-145; experiment: Antiproliferative activity against human DU145 cells after 72 hrs by SRB assay; format: functional, cell-based; conditions: DU-145, 72 h
[24] = test system: BXPC-3; experiment: Antiproliferative activity against human BxPC3 cells after 72 hrs by SRB assay; format: functional, cell-based; conditions: BXPC-3, 72 h
[25] = test system: A2780; experiment: Antitumor activity against human A2780 cells xenografted in BALB/c nu/nu mouse assessed as inhibition of tumor growth at 30 mg/kg, iv QD for 10 consecutive days measured every 3 days post last dose; format: functional; summary of the method: as §2
[26] = Inhibition of NIM by scintillation proximity assay
[27] = Inhibition of STK2 by scintillation proximity assay
[28] = test system: MCF7; experiment: Antiproliferative activity against human MCF7 cells after 72 hrs by SRB assay; format: functional, cell-based; conditions: MCF7, 72 h
[29] = test system: A2780; experiment: Cell cycle arrest in human A2780 cells assessed as accumulation at G0/G1 phase at 3 uM after 24 hrs by FACS analysis; format: functional; summary of the method: as §1
[30] = target: T1, Cyclin-dependent kinase (Homo sapiens); experiment: Inhibition of CDK in human A2780 cells assessed as accumulation of hypophosphorylated form of retinoblastoma protein at 1 uM by immunohistochemistry; format: cell-based
[31] = test system: HCT-116; experiment: Antiproliferative activity against human HCT116 cells after 72 hrs by SRB assay; format: functional, cell-based; conditions: HCT-116, 72 h
[32] = test system: A2780; experiment: Antitumor activity against human A2780 cells xenografted in iv dosed BALB/c nu/nu mouse assessed as inhibition of tumor growth administered QD for 10 consecutive days measured every 3 days post last dose; format: functional, organism-based; summary of the method: as §2
[33] = test system: A2780; experiment: Cell cycle arrest in human A2780 cells assessed as accumulation at G2/M phase at 1 uM after 24 hrs by FACS analysis; format: functional; summary of the method: as §1
[34] = Inhibition of PDGFR by scintillation proximity assay

- IC50 [1]: > 10000 nM
- IC50 [3]: > 10000 nM
- IC50 [9]: 601 nM
- IC50 [10]: 188 nM
- IC50 [12]: 396 nM
- Activity [16]: Active
- Activity [18]: Active
- Activity [20]: Active
- IC50 [21]: 90 nM
- IC50 [23]: 303 nM
- IC50 [24]: 3440 nM
- IC50 [26]: > 10000 nM
- IC50 [27]: > 10000 nM
- IC50 [28]: 1280 nM
- Activity [30]: Active
- IC50 [31]: 163 nM
- IC50 [34]: > 10000 nM
Structure (SMILES): CC(C)CC(=O)Nc1n[nH]c2c1CN(C(=O)C1CCN(C)CC1)C2(C)C [PHA-793887]
- Activity [2]: 25%
- Activity [4]: Dose-dependent effect
- Activity [5]: 263%
- Activity [6]: 26.2%
- IC50 [7]: 285 nM
- Activity [8]: -76%
- Activity [11]: Active
- Activity [13]: Active
- Activity [14]: -100%
- inhibition in vivo at 20 mg/kg [15]: 84%
- inhibition in vivo at 20 mg/kg [17]: 81%
- Activity [19]: -85%
- Activity [22]: -48%
- inhibition in vivo at 30 mg/kg [25]: 76%
- Activity [29]: -11%
- Activity [32]: Dose-dependent effect
- Activity [33]: 62%
